These results are taken from ChEMBL document CHEMBL1132377 (J Med Chem, 1999).

Values after ≈ are worked out from the molar mass of the structure shown. Where only a bound is given, the exact number is not on record here.

In assay [1] the target is T1, Peptidyl-prolyl cis-trans isomerase FKBP1A (Homo sapiens, UniProt P62942). Put plainly: Compound was evaluated for its inhibitory effect on human FK506 binding protein 12 by means of protease-coupled PPIase assay. Put shortly:
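Recombinant hFKBP12 (14 nM) preincubated ≥5 min with effectors (0.01–200 μM, diluted from DMSO stocks, organic solvent usually below 0.1% v/v) in 35 mM HEPES pH 7.8. Reaction started with Suc-Ala-Phe-Pro-Phe-pNA (24.0 μM); α-chymotrypsin (410 μg/mL) as isomer-specific protease; 4-nitroaniline release read at 390 nm, 10 °C. First-order k_enz derived; IC50 from concentration dependence; mean ± SD of three determinations.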

A further assay deals with K562. Put plainly: Cytotoxicity against […] leukemic cell line, by means of standard proliferation assay. The note with it: Homo sapiens. In kind it is functional, cell-based.
Another assay relates to L929. Description: Cytotoxicity against mouse L-929 fibroblast cell line, by means of standard proliferation assay. In kind it is functional, cell-based.
Assay [2] relates to Rattus norvegicus. Description: Effect on Axonal Regeneration following sciatic nerve neurotomy at a dose of 30 mg/kg after 8 weeks. It counts as functional. The method in brief: (§1)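 Left sciatic nerve cut (neurotomy) in 4-month-old female HAN:Wist rats under intramuscular Rompun/Ketavet anaesthesia. A single 30 mg/kg dose was applied at the lesion site. Walking behaviour was scored up to 8 or 10 weeks after surgery. Values are % increase in rate of functional recovery versus placebo-treated rats, given as mean ± SD of n animals.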

Assay [3] has as its system Rattus norvegicus. Description: Effect on Axonal Regeneration following sciatic nerve neurotomy at a dose of 30 mg/kg after 10 weeks. In kind it is functional. The method in brief: as §1
The subject of assay [4] is Rattus norvegicus. Description: Weight difference between EDL muscles of axotomized left hind limbs and corresponding right controls 8 weeks (dose=30 mg/kg). It counts as functional, Muscle tissue. The method in brief:
(§2)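 Female HAN:Wist rats (4 months old) underwent left sciatic neurotomy with 30 mg/kg given locally at the lesion. EDL muscles were taken at 8 or 10 weeks and weighed relative to protein concentration. The % weight difference, lesioned left versus intact right limb, was expressed relative to placebo controls. Values are mean ± SD of n animals.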

The test system of assay [5] is Rattus norvegicus. Description: Weight difference between EDL muscles of axotomized left hind limbs and corresponding right controls 10 weeks (dose=30 mg/kg). It counts as functional, Muscle tissue. The method in brief:
as §2

The nature of assay [6]: Inhibition constant(Ki) for inhibition of PPIase activity of Escherichia coli parvulin (Conc=6 nM) of Parvulins sfamily.
Assay [7] can be described thus: Inhibition constant(Ki) for inhibition of PPIase activity of Escherichia coli FK506 binding protein 26 (Conc=1 uM) of FKBPs family. Put shortly:
(§3)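 Protease-coupled PPIase assay with α-chymotrypsin 410 μg/mL and Suc-Ala-Phe-Pro-Phe-pNA 24.0 μM. Enzyme was preincubated at least 5 min with inhibitor (0.01–200 μM) in 35 mM HEPES pH 7.8, DMSO usually below 0.1%. 4-Nitroaniline release was read at 390 nm, 10 °C, and first-order k_enz derived. Ki came from nonlinear competitive-inhibition fit; mean ± SD of three.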

Assay [8] has as its target Peptidyl-prolyl cis-trans isomerase NIMA-interacting 1 (Homo sapiens, UniProt Q13526). Put plainly: Inhibition constant(Ki) for inhibition of PPIase activity of human Peptidyl-prolyl cis-trans isomerase NIMA-interacting 1 (Conc=4 nM) of Parvulins family. The method in brief:
(§4)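 PPIase assay coupled to trypsin 210 μg/mL, using Suc-Ala-Phe-Pro-Arg-pNA 34.0 μM (SlyD) or Ac-Ala-Ala-Ser(P)-Pro-Arg-pNA 26.0 μM (hPin1). Enzyme was preincubated at least 5 min with inhibitor (0.01–200 μM) in 35 mM HEPES pH 7.8. Absorbance at 390 nm was followed at 10 °C, and first-order catalytic rate constants were fitted to a competitive model.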

Assay [9] in a line: Inhibition constant(Ki) for inhibition of PPIase activity of human Cyclophilin 18 (Conc=2 nM). Put shortly:
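hCyp18 was expressed recombinantly in E. coli and assayed for PPIase activity with α-chymotrypsin 410 μg/mL and Suc-Ala-Phe-Pro-Phe-pNA 24.0 μM. It was preincubated at least 5 min with 0.01–200 μM inhibitor in 35 mM HEPES pH 7.8. 4-Nitroaniline was monitored at 390 nm, 10 °C, and constants were obtained by competitive nonlinear fit.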

For assay [10], the target named is T1, Peptidyl-prolyl cis-trans isomerase FKBP1A. Description: Inhibition constant(Ki) for inhibition of PPIase activity of human FK506 binding protein 12 (Conc=14 nM) of FKBPs family. Put shortly:
as §3

Assay [11] is described as follows: Inhibition constant(Ki) for inhibition of PPIase activity of Escherichia coli trigger factor (Conc=12 nM) of FKBPs family. The method in brief:
as §3

Assay [12] in a line: Inhibition constant(Ki) for inhibition of PPIase activity of Escherichia coli SlyD (Conc=2 uM) of FKBPs family. Put shortly: as §4
Assay [13] deals with Rattus norvegicus. Put plainly: Effect on Axonal Regeneration following sciatic nerve neurotomy at a dose of 1 mg/kg after 10 weeks. In kind it is functional. The method in brief:
(§5)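 Sciatic nerve of left hind leg lesioned (neurotomy) in 4-month-old female HAN:Wist rats under intramuscular Rompun (16 mg/kg)/Ketavet (125 mg/kg) anesthesia. Functional recovery scored from walking behavior. EDL muscle weights of the lesioned left limb and the unlesioned right limb compared, with weights related to protein concentration. Weight differences expressed as percentages relative to placebo; mean ± SD of n animals.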

The subject of assay [14] is Rattus norvegicus. Description: Weight difference between EDL muscles of axotomized left hind limbs and corresponding right controls 10 weeks (dose=1 mg/kg). In kind it is functional, Muscle tissue. Put shortly:
as §5

T1 sequence (P62942 whole entry): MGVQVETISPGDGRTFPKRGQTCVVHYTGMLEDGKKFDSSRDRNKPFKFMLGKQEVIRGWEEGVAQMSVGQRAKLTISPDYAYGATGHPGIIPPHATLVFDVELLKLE
Chain of Peptidyl-prolyl cis-trans isomerase NIMA-interacting 1 (Q13526 whole entry): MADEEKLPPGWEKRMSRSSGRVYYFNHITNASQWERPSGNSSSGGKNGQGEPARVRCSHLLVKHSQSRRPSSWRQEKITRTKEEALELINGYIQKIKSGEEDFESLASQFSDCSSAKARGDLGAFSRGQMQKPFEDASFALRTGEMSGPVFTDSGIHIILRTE

For the compound `CCOC(=O)CCCN1C(=O)CC(C[C@@H](O)[C@@H]2C[C@@H](C)C[C@H](C)C2=O)CC1=O`, the IC50 was determined as 22.3 µM in assay [1], 109 µg/mL (≈ 276 µM) in the assay on K562 and 145 µg/mL (≈ 366 µM) with L929.
Take `CC(=O)O[C@H](CC1CC(=O)NC(=O)C1)[C@@H]1C[C@@H](C)C[C@H](C)C1=O`: the half-inhibitory concentration (IC50) in assay [1] was more than 200 µM; in the assay on K562 it was 1.1 µg/mL (≈ 3.4 µM); in the assay on L929, 9.3 µg/mL (≈ 28.8 µM).
Take `C[C@@H]1C[C@@H]([C@H](O)CC2CC(=O)N(C)C(=O)C2)C(=O)[C@@H](C)C1`: the half-inhibitory concentration (IC50) in [1] was 124 µM; in the assay on K562, 133 µg/mL (≈ 449 µM); in the assay on L929, more than 200 µg/mL.
Regarding `C[C@@H]1C[C@@H]([C@H](O)CC2CC(=O)N(Cc3ccccc3)C(=O)C2)C(=O)[C@@H](C)C1`, the IC50 in [1] amounted to 117 µM; with K562, 81.6 µg/mL (≈ 220 µM); with L929, 135 µg/mL (≈ 364 µM).
On the same counts, the results for `C[C@@H]1C[C@@H]([C@H](O)CC2CC(=O)N(CC(N)=O)C(=O)C2)C(=O)[C@@H](C)C1` are 21.6 µM, 4.6 µg/mL (≈ 13.6 µM) and 5.3 µg/mL (≈ 15.7 µM).
As for `CCOC(=O)CN1C(=O)CC(C[C@@H](OC(=O)NC23C[C@H]4C[C@@H](C2)C[C@@H](C3)C4)[C@@H]2C[C@@H](C)C[C@H](C)C2=O)CC1=O`, the half-maximal inhibitory concentration (IC50) in assay [1] was more than 200 µM.
Turning to `CCOC(=O)CN1C(=O)CC(C[C@@H](O)[C@@H]2C[C@@H](C)C[C@H](C)C2=O)CC1=O`, the results for the IC50 (in assay [1]; in the assay with K562; in the assay with L929) were 4.4 µM, 64.9 µg/mL (≈ 177 µM) and 76.7 µg/mL (≈ 209 µM), respectively. The values for the Walking behaviour with Rattus norvegicus [2] and in the assay on Rattus norvegicus [3] were 46% and 14%, respectively. The values for the Weight difference with Rattus norvegicus [4] and in the assay on Rattus norvegicus [5] were 20% and 13%, respectively.
On to `C[C@@H]1C[C@@H]([C@H](O)CC2CC(=O)N(Cc3ccc(C#N)cc3)C(=O)C2)C(=O)[C@@H](C)C1`, for which the 50% inhibitory concentration (IC50) in assay [1] amounted to 68.2 µM; in the assay on K562, 0.8 µg/mL (≈ 2.02 µM); in the assay with L929 it was 1.4 µg/mL (≈ 3.53 µM).
For the compound `C[C@@H]1C[C@@H]([C@H](O)CC2CC(=O)NC(=O)C2)/C(=N\O)[C@@H](C)C1`, the results for the concentration for half-maximal inhibition (IC50) (in assay [1]; in the assay with K562; in the assay on L929) were 177 µM, 116 µg/mL (≈ 393 µM) and 86.9 µg/mL (≈ 293 µM), respectively.
As to `C[C@@H]1C[C@@H]([C@H](O)CC2CC(=O)NC(=O)C2)C(=O)[C@@H](C)C1` [CYCLOHEXIMIDE], the half-inhibitory concentration (IC50) in assay [1] was 3.6 µM; in the assay with K562 it was less than 0.39 µg/mL; in the assay on L929, less than 0.39 µg/mL. Moreover, the Ki was 187 µM in [6]; 10.3 µM in assay [7]; more than 200 µM in assay [8]; more than 200 µM in assay [9]; 3.4 µM in assay [10]; more than 200 µM in [11]. In assay [12], this compound registered an inhibition constant Ki of more than 200 µM.
On to `C=CC[C@@H]1/C=C(\C)C[C@H](C)C[C@H](OC)[C@H]2O[C@@](O)(C(=O)C(=O)N3CCCC[C@H]3C(=O)O[C@H](/C(C)=C/[C@@H]3CC[C@@H](O)[C@H](OC)C3)[C@H](C)[C@@H](O)CC1=O)[C@H](C)C[C@@H]2OC` [TACROLIMUS ANHYDROUS], for which the Walking behaviour with Rattus norvegicus [13] is given as 100%. The Weight difference in the assay with Rattus norvegicus [14] stood at 18%.

For orientation: IC50 means the concentration that inhibits the measured activity by half. The Ki is a dissociation constant, usually derived from enzyme kinetics or from competition with a known ligand. A high value points to a looser hold on the target.
